# Test results from ChEMBL document CHEMBL3612038, “N-Alkyl/aryl-4-(3-substituted-3-phenylpropyl)piperazine-1-carbothioamide as dual-action vaginal microbicides with reverse transcriptase inhibition” (Eur J Med Chem, 2015).
# What was measured:
# [1] = system: Cryptococcus neoformans; experiment: Antifungal activity against Cryptococcus neoformans incubated for 48 hrs by broth micro-dilution method; assay type: functional
# Outline: (§1)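 Broth microdilution per NCCLS guidelines in RPMI 1640 buffered with MOPS; starting inoculum 1–5 × 10^3 CFU/mL; plates incubated at 35 °C, MIC read after 48 h.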
# [2] = biological target: Human immunodeficiency virus type 1 reverse transcriptase (Human immunodeficiency virus 1) (UniProt Q72547); experiment: Inhibition of HIV1 reverse transcriptase at 100 ug/ml incubated for 1 hr by ELISA method
# Outline: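 Non-radioactive colorimetric ELISA: template/primer with dNTPs plus HIV-1 RT in lysis buffer ± compound (100 µg/mL), 1 h at 37 °C; RT-free buffer as negative control, nevirapine as positive control. Product captured on streptavidin plate 1 h at 37 °C, detected with anti-DIG-POD and ABTS, OD 405 nm.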
# [3] = system: Trichomonas vaginalis; experiment: Resistance index, ratio of MIC for MTZ-resistant Trichomonas vaginalis to MIC for MTZ-susceptible Trichomonas vaginalis; assay type: functional
# [4] = system: Candida albicans; experiment: Antifungal activity against Candida albicans incubated for 48 hrs by broth micro-dilution method; assay type: functional; outline: as §1
# [5] = system: Aspergillus fumigatus; experiment: Antifungal activity against Aspergillus fumigatus incubated for 48 hrs by broth micro-dilution method; assay type: functional; outline: as §1
# [6] = system: Trichophyton mentagrophytes; experiment: Antifungal activity against Trichophyton mentagrophytes incubated for 48 hrs by broth micro-dilution method; assay type: functional; outline: as §1
# [7] = system: Trichomonas vaginalis; experiment: Anti-trichomonas activity against MTZ-susceptible Trichomonas vaginalis incubated for 3 to 48 hrs by trypan blue exclusion assay; assay type: functional
# Outline: (§2)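 Trichomonas vaginalis trophozoites (5 × 10^4/L as printed) in TYM medium; DMSO stocks (100.0 mg/mL) serially diluted in TYM to 0.1 mg/mL, DMSO/TYM vehicle controls. Anaerobic incubation at 37 °C; viability checked 3–48 h by microscopy (200×) with trypan blue exclusion. MIC = lowest concentration killing all cells within 48 h.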
# [8] = Effect on Lactobacillus jensenii ATCC 25258 62G assessed as effect on microbial proliferation at 200 ug/ml incubated for 24 hrs
# Outline: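 L. jensenii ATCC 25258 (strain 62G) in 6% Rogosa SL broth with 0.132% acetic acid; serial compound dilutions or vehicle in triplicate, ~1000 CFU per well, 24 h at 37 °C, humidified 5% CO2; growth read as OD610, expressed relative to control = 100.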
# [9] = system: Trichomonas vaginalis; experiment: Anti-trichomonas activity against MTZ-resistant Trichomonas vaginalis incubated for 3 to 48 hrs by trypan blue exclusion assay; assay type: functional; outline: as §2
# [10] = Spermicidal activity in liquefied human semen assessed as reduction in motile spermatozoa incubated at 37 degC for 30 mins; assay type: functional, Sperm; conditions: for minimal effective concentration: Homo sapiens, Sperm, Semen, 0.5 h, read-out: MEC
# Outline: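 Compounds dissolved in minimal DMSO, diluted with 0.85% saline to 1.0% test solution; liquefied human semen mixed 1:5 with test solution, vortexed 10 s; motile sperm scored by phase-contrast microscopy over 60 s in five fields. MEC = lowest concentration immobilizing 100% of sperm, still immotile after dilution with nutrient medium.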
# [11] = system: Candida parapsilosis; experiment: Antifungal activity against Candida parapsilosis ATCC 22019 incubated for 48 hrs by broth micro-dilution method; assay type: functional; conditions: Lodderomyces parapsilosis, ATCC 22019, 48 h; outline: as §1
# [12] = system: Sporothrix schenckii; experiment: Antifungal activity against Sporothrix schenckii incubated for 48 hrs by broth micro-dilution method; assay type: functional; outline: as §1
# [13] = system: HeLa; experiment: Cytotoxicity against human HeLa cells assessed as reduction in cell viability at 200 ug/ml incubated for 24 hrs by MTT assay; assay type: cell-based
# Outline: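 HeLa cells seeded at 5 × 10^4 per well, exposed 24 h to compound dilutions in culture medium or vehicle control; MTT (5 mg/mL in pH 7.4 buffer) added, formazan dissolved in DMSO, absorbance read at 540 nm.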
SMILES,MIC [1] [µM],inhibition [2] [%],Ratio [3],MIC [4] [µM],MIC [5] [µM],MIC [6] [µM],MIC [7] [µM],Activity [8],MIC [9] [µM],MEC [10] [%],minimal effective concentration [10] [µM],MIC [11] [µM],MIC [12] [µM],Activity [13]
O=C(CCN1CCN(C(=S)Nc2ccccc2)CC1)c1ccccc1,17.6,49.2,2,> 81.2,> 81.2,17.6,88.5,Non-toxic,354,0.1,2830,> 81.2,> 81.2,Non-toxic
OC(CCN1CCN(C(=S)NCc2ccccc2)CC1)c1ccccc1 (stereo not given),> 81.2,47.2,2,> 81.2,> 81.2,> 81.2,169,Non-toxic,339,0.05,1350,> 81.2,> 81.2,Non-toxic
FC(F)(F)c1ccc(OC(CCN2CCN(C(=S)Nc3ccccc3)CC2)c2ccccc2)cc1 (stereo not given),> 81.2,21.1,2,> 81.2,> 81.2,> 81.2,50.1,Non-toxic,,0.05,1000,> 81.2,> 81.2,Non-toxic
Cc1ncc([N+](=O)[O-])n1CCO [METRONIDAZOLE],,,15,,,,19.7,,293,,,,,
O=C(CCN1CCN(C(=S)NC2CCCCC2)CC1)c1ccccc1,8.6,47.7,2,34.7,> 81.2,4.33,43.3,Non-toxic,175,0.05,1390,> 81.2,> 81.2,Non-toxic
FC(F)(F)c1ccc(OC(CCN2CCN(C(=S)NCc3ccccc3)CC2)c2ccccc2)cc1 (stereo not given),12.1,51,2,> 81.2,> 81.2,6.07,60.9,Non-toxic,243,>1,> 19500,> 81.2,> 81.2,Non-toxic
FC(F)(F)c1ccc(OC(CCN2CCN(C(=S)NCCc3ccccc3)CC2)c2ccccc2)cc1 (stereo not given),> 81.2,38.4,2,> 81.2,> 81.2,> 81.2,47.3,Non-toxic,118,>1,> 19000,> 81.2,> 81.2,Non-toxic
CCCCNC(=S)N1CCN(CCC(Oc2ccc(C(F)(F)F)cc2)c2ccccc2)CC1 (stereo not given),> 81.2,59.6,2,> 81.2,> 81.2,> 81.2,130,Non-toxic,261,>1,> 20900,> 81.2,> 81.2,Non-toxic
